Measured values reported in ChEMBL document CHEMBL3286129, “Optimization of peptidomimetic boronates bearing a P3 bicyclic scaffold as proteasome inhibitors” (Eur J Med Chem, 2014).
Activity calls are given as the source filed them. No cut-off for these calls is given here.

Legend:
NCI-H460 = assay: Growth inhibition of human NCI-H460 cells; format: functional
NCI-H522 = assay: Growth inhibition of human NCI-H522 cells; format: functional
COLO 205 = assay: Growth inhibition of human COLO205 cells; format: functional
HT-29 = assay: Growth inhibition of human HT-29 cells; format: functional
[1] = Growth inhibition of human SF539 cells; format: functional
SNB-75 = assay: Growth inhibition of human SNB75 cells; format: functional
[2] = Growth inhibition of human LOXIMVI cells; format: functional; settings: LOX IMVI
Malme-3M = assay: Growth inhibition of human MALME-3M cells; format: functional
SK-MEL-28 = assay: Growth inhibition of human SK-MEL-28 cells; format: functional
SK-MEL-5 = assay: Growth inhibition of human SK-MEL-5 cells; format: functional
[3] = Growth inhibition of human UACC257 cells; format: functional
IGROV-1 = assay: Growth inhibition of human IGROV1 cells; format: functional
[4] = Growth inhibition of human OVCAR3 cells; format: functional; settings: OVCAR-3
[5] = Growth inhibition of human OVCAR4 cells; format: functional
[6] = Growth inhibition of human NCI-ADR-RES cells; format: functional
786-0 = assay: Growth inhibition of human 786-0 cells; format: functional
ACHN = assay: Growth inhibition of human ACHN cells; format: functional
TK-10 = assay: Growth inhibition of human TK10 cells; format: functional
[7] = Growth inhibition of human UO31 cells; format: functional; settings: UO-31
MCF7 = assay: Growth inhibition of human MCF7 cells; format: functional
[8] = Growth inhibition of human BT549 cells; format: functional
[9] = target: T1, Proteasome Macropain subunit MB1 (Homo sapiens) (UniProt P28074); assay: Inhibition of chymotrypsin-like activity of 20S proteasome in human erythrocytes using Suc-Leu-Leu-Val-Tyr-AMC as substrate at 20 uM by fluorescence assay relative to control
T1 sequence (whole entry): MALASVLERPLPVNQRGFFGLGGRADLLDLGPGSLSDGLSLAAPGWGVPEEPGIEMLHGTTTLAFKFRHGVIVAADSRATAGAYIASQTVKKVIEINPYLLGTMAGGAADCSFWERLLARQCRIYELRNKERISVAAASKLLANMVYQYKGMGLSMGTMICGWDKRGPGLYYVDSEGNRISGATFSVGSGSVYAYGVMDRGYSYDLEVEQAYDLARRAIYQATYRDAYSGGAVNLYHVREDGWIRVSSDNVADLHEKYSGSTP
Outline: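 Single inhibitor concentration, equivalent DMSO as negative control. AMC fluorescence read at ex 380/em 460 nm; percent inhibition of ChT-L activity.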

[10] = target: T2, Proteasome Macropain subunit MB1 (Homo sapiens, UniProt P28074); assay: Inhibition of chymotrypsin-like activity of 20S proteasome in human erythrocytes using Suc-Leu-Leu-Val-Tyr-AMC as substrate by fluorescence assay; settings: read-out: Ki
T2 sequence (P28074 whole entry): T1 sequence (whole entry)

[11] = target: Proteasome Macropain subunit (Homo sapiens) (UniProt P49721); assay: Inhibition of trypsin-like activity of 20S proteasome in human erythrocytes using Boc-Leu-Arg-Arg-AMC as substrate by fluorescence assay; format: cell-based
Sequence of Proteasome Macropain subunit (Homo sapiens) (P49721 whole entry): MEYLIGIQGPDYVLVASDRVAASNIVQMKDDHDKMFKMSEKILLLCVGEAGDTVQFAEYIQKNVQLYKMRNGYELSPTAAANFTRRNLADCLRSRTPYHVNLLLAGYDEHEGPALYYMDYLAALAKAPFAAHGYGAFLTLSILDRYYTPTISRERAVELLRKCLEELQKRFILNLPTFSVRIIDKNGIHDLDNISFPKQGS
Outline: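 Human 20S proteasome 0.0025 mg/mL at 30 °C in 50 mM Tris pH 7.4, 50 mM NaCl, 0.5 mM EDTA, 0.03% SDS, 7.5% DMSO. Varied inhibitor concentrations; AMC release monitored continuously for 10 min, ex 380/em 460 nm. Ki derived from progress-curve IC50 fit.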

Chymotrypsinogen A = Chymotrypsinogen A (Bos taurus, UniProt P00766); assay: Inhibition of bovine pancreatic alpha-chymotrypsin using Suc-Leu-Leu-Val-Tyr-AMC as substrate by fluorescence assay
Outline: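 Enzyme incubated at 20 °C in 50 mM Tris pH 8.0, 100 mM NaCl, 5 mM EDTA, 7.5% DMSO with varied inhibitor concentrations. Substrate hydrolysis followed for 10 min. Ki from progress curves; mean of three determinations.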

[12] = Cytotoxicity against human leukemia cells assessed as cell growth at 10 uM relative to control; format: functional; settings: read-out: Activity
Outline: (§1)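 Single-concentration screen against a panel of human cancer cell lines. Each value is the mean percent growth across the cell lines of that tumour subpanel.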

[13] = Cytotoxicity against human NSCLC cells assessed as cell growth at 10 uM relative to control; format: functional; settings: read-out: Activity; outline: as §1
[14] = Cytotoxicity against human prostate cancer cells assessed as cell growth at 10 uM relative to control; format: functional; settings: Cancer cell lines, read-out: Activity; outline: as §1
[15] = Cytotoxicity against human breast cancer cells assessed as cell growth at 10 uM relative to control; format: functional; settings: Cancer cell lines, read-out: Activity; outline: as §1
[16] = Growth inhibition of human MOLT4 cells; format: functional
SR = assay: Growth inhibition of human SR cells; format: functional
HOP-62 = assay: Growth inhibition of human HOP62 cells; format: functional
[17] = Growth inhibition of human HOP92 cells; format: functional
NCI-H226 = assay: Growth inhibition of human NCI-H226 cells; format: functional
[18] = read-out: LC50 (the source's name)

For CC(C)C[C@H](NC(=O)CCn1ccc2ncccc2c1=O)B(O)O, the GI50 (NCI-H460) was 36.2 µM, the LC50 (NCI-H460) was > 100 µM and the TGI (NCI-H460) was > 100 µM. For the same compound, the GI50 (NCI-H522) was 4.66 µM, the LC50 (NCI-H522) was > 100 µM and the TGI (NCI-H522) was 21.7 µM. For the same compound, the GI50 (COLO 205) was 10 µM, the TGI (COLO 205) was > 100 µM and the CC50 (COLO 205; [18]) was > 100 µM. The GI50 (HT-29) was 6.77 µM, the LC50 (HT-29) was > 100 µM and the TGI (HT-29) was > 100 µM. The GI50 ([1]; SF-539) was 2.76 µM, the TGI ([1]; SF-539) was 8.38 µM and the CC50 ([1]; SF-539, read-out: LC50 (the source's name)) was > 100 µM. The GI50 (SNB-75) was 13.3 µM, the LC50 (SNB-75) was > 100 µM and the TGI (SNB-75) was 44.9 µM. For the same compound, the GI50 [2] was 6.37 µM, the TGI [2] was 28.4 µM and the CC50 [2, 18] was > 100 µM. For the same compound, the GI50 (Malme-3M) was 5.12 µM, the TGI (Malme-3M) was 62.2 µM and the CC50 (Malme-3M; [18]) was > 100 µM. For the same compound, the GI50 (SK-MEL-28) was 7.17 µM, the TGI (SK-MEL-28) was > 100 µM and the CC50 (SK-MEL-28; [18]) was > 100 µM. For the same compound, the GI50 (SK-MEL-5) was 4.03 µM, the LC50 (concentration killing 50% of cells) (SK-MEL-5) was > 100 µM and the TGI (SK-MEL-5) was 22.1 µM. For the same compound, the GI50 ([3]; UACC-257) was 10.1 µM, the TGI ([3]; UACC-257) was 47 µM and the CC50 ([3]; UACC-257, read-out: LC50 (the source's name)) was > 100 µM. For the same compound, the GI50 (IGROV-1) was 60.2 µM, the LC50 (IGROV-1) was > 100 µM and the TGI (IGROV-1) was > 100 µM. For the same compound, the GI50 [4] was 4.65 µM, the LC50 (concentration killing 50% of cells) [4] was > 100 µM and the TGI [4] was 31.9 µM. For the same compound, the GI50 ([5]; OVCAR-4) was 28.4 µM, the TGI ([5]; OVCAR-4) was > 100 µM and the CC50 ([5]; OVCAR-4, read-out: LC50 (the source's name)) was > 100 µM. For the same compound, the GI50 [6] was > 100 µM, the LC50 [6] was > 100 µM and the TGI [6] was > 100 µM. The GI50 (786-0) was 7.94 µM, the TGI (786-0) was > 100 µM and the CC50 (786-0; [18]) was > 100 µM. The GI50 (ACHN) was 9.15 µM, the TGI (ACHN) was > 100 µM and the CC50 (ACHN; [18]) was > 100 µM. For the same compound, the GI50 (TK-10) was 5.16 µM, the LC50 (TK-10) was > 100 µM and the TGI (TK-10) was 47.7 µM. The GI50 [7] was 19.4 µM, the LC50 [7] was > 100 µM and the TGI [7] was > 100 µM. For the same compound, the GI50 (MCF7) was 3.61 µM, the TGI (MCF7) was > 100 µM and the CC50 (MCF7; [18]) was > 100 µM. The GI50 ([8]; BT-549) was 3.49 µM, the TGI ([8]; BT-549) was 12.5 µM and the CC50 ([8]; BT-549, read-out: LC50 (the source's name)) was > 100 µM. For the same compound, the inhibition [9] was > 40%, the Ki [10] was 0.057 µM and the inhibition [11] was “inactive”. For the same compound, the Ki (Chymotrypsinogen A) was “Not Active”, the growth at 10 µM [12] was 34.8% and the growth at 10 µM [13] was 80.3%. It also gave a growth at 10 µM [14] of 98.5%, a growth at 10 µM [15] of 68% and a GI50 ([16]; MOLT-4) of 3.3 µM. For the same compound, the TGI ([16]; MOLT-4) was > 100 µM, the CC50 ([16]; MOLT-4, read-out: LC50 (the source's name)) was > 100 µM and the GI50 (SR) was 3.18 µM. For the same compound, the TGI (SR) was > 100 µM, the CC50 (SR; [18]) was > 100 µM and the GI50 (HOP-62) was 29.8 µM. For the same compound, the TGI (HOP-62) was > 100 µM, the CC50 (HOP-62; [18]) was > 100 µM and the GI50 ([17]; HOP-92) was 16.8 µM. For the same compound, the TGI ([17]; HOP-92) was 71.3 µM, the CC50 ([17]; HOP-92, read-out: LC50 (the source's name)) was > 100 µM and the GI50 (NCI-H226) was 2.68 µM. It also gave a TGI (NCI-H226) of 8.9 µM and a CC50 (NCI-H226; [18]) of 48 µM.
